Results taken from ChEMBL document CHEMBL1129458, “Indole inhibitors of human nonpancreatic secretory phospholipase A2. 3. Indole-3-glyoxamides” (J Med Chem, 1996).

Experiments:
Cavia porcellus [1] = species on record: Cavia porcellus; assay: Inhibition Arachidonic acid(AA) induced contraction of GP lung tissue; format: functional
In short: (§1)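 Guinea pig lung pleural strips were contracted with either hnps-PLA2 or arachidonic acid, the latter serving as the control challenge for selectivity. Antagonism is given as KB.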

Cavia porcellus [2] = species on record: Cavia porcellus; assay: Inhibition of Phospholipase A2 induced contraction of GP lung tissue; format: functional; in short: as §1
[3] = molecular target: T1, Phospholipase A2, membrane associated (Homo sapiens, UniProt P14555); assay: Inhibition of human nonpancreatic secretory Phospholipase A2 through DOC/PC assay
T1 sequence (P14555 whole entry): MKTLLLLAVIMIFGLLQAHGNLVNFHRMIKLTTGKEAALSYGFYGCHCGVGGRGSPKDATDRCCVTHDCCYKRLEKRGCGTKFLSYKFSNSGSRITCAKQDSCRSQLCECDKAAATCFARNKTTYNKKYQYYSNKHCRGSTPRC
In short: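 hnps-PLA2 (10 ng per tube; 3 nM) was preincubated with test compound in DMSO in pH 8 Tris buffer with 0.2 M NaCl, 2 mM CaCl2 and fatty-acid-free BSA. The substrate was sonicated mixed micelles (final 3 mM deoxycholate/1 mM PC) with [14C]-palmitoyl-oleoyl-PC. Reactions ran 1 h at 40 °C and were stopped with Dole reagent. Released [14C]oleic acid was extracted with heptane/silica and counted. IC50 was calculated against diluent controls.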

[4] = molecular target: T1, Phospholipase A2, membrane associated; assay: Inhibition of human nonpancreatic secretory Phospholipase A2 through chromogenic assay
[5] = Mole fraction is the IC50 concentration divided by the total lipid concentration (4000 uM) in DOC/PC assay; format: functional
In short: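 The value is a mole fraction: the DOC/PC assay IC50 (3 nM hnps-PLA2; 3 mM DOC/1 mM [14C]PC micelles; 1 h at 40 °C; released [14C]oleic acid counted) divided by the total lipid concentration of 4000 µM.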

[6] = Mole fraction of the IC50 concentration of compound divided by the total lipid concentration (1230 uM) in a chromogenic assay; format: functional
[7] = molecular target: T2, Phospholipase A2, major isoenzyme (Sus scrofa, UniProt P00592); assay: Compound was tested for inhibition of porcine secreted pancreatic PLA2
T2 sequence (P00592 whole entry): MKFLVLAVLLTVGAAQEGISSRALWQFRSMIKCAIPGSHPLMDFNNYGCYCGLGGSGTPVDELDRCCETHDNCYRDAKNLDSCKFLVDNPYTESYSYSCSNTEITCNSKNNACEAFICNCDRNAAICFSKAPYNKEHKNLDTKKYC

Phospholipase A2 [8] = molecular target: T3, Phospholipase A2 (Homo sapiens, UniProt P04054); assay: Compound was tested for inhibition of human secretory pancreatic PLA2
T3 sequence (P04054 whole entry): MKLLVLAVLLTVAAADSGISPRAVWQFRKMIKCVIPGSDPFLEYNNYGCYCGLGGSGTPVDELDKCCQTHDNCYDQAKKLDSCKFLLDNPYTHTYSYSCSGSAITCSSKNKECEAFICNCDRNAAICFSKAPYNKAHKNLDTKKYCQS

Phospholipase A2 [9] = molecular target: T3, Phospholipase A2; assay: Compound was evaluated to inhibit human secretory pancreatic Phospholipase A2
[10] = molecular target: T1, Phospholipase A2, membrane associated; assay: Compound was evaluated to inhibit human nonpancreatic secretory Phospholipase A2 through chromogenic assay; format: functional
In short: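 Chromogenic hnps-PLA₂ hydrolysis assay with 16 nM enzyme and 1.23 mM (1230 µM) total lipid substrate. IC₅₀ was determined, and the mole-fraction value is the IC₅₀ divided by the total lipid concentration.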

Phospholipase A2 [11] = molecular target: T3, Phospholipase A2; assay: Compound was tested for inhibition of human secretory pancreatic Phospholipase A2
[12] = molecular target: T2, Phospholipase A2, major isoenzyme; assay: Compound was tested for inhibition of porcine secretory pancreatic PLA2
[13] = molecular target: T2, Phospholipase A2, major isoenzyme; assay: Compound was tested for inhibition of porcine secretory pancreatic Phospholipase A2
Phospholipase A2 [14] = molecular target: T3, Phospholipase A2; assay: Compound was tested for inhibition of human secreted pancreatic PLA2

Row | SMILES | ED50 (Cavia porcellus [1]) | KB (Cavia porcellus [2]) | IC50 [3] | IC50 [4] | Mole fraction [5] | Mole fraction [6] | further results
1 | Cc1c(C(=O)C(N)=O)c2c(OCC(=O)O)cccc2n1Cc1ccc(F)cc1 | >30000 nM | 0.11 µM | 74 nM | 30 nM | 1.9e-05 | 2.5e-05 | –
2 | COc1ccc2c(c1)c(C(=O)C(N)=O)c(C)n2Cc1ccccc1 | – | – | – | 2560 nM | – | 0.00012 | –
3 | Cc1c(C(=O)C(N)=O)c2c(OC(C)C(=O)O)cccc2n1Cc1ccccc1 (centres undefined) | >30000 nM | 0.145 µM | – | 10 nM | 2.3e-06 | 8.1e-06 | –
4 | NC(=O)C(=O)c1c(C2CC2)n(Cc2ccccc2)c2cccc(OCC(=O)O)c12 | – | – | 41 nM | 28 nM | 1e-05 | 2.3e-05 | –
5 | CCc1c(C(=O)C(N)=O)c2c(OCC(=O)O)cccc2n1C(=O)c1ccccc1 | – | 0.34 µM | 39 nM | 81 nM | 9.8e-06 | 6.6e-05 | –
6 | Cc1ccccc1Cn1c(C)c(C(=O)C(N)=O)c2c(OCC(=O)O)cccc21 | >30000 nM | 0.154 µM | 45 nM | 15 nM | 1.1e-05 | 1.3e-05 | –
7 | C=CCc1ccc2c(c1OCC(=O)O)c(C(=O)C(N)=O)c(CC)n2Cc1ccccc1 | – | – | – | 1620 nM | – | 0.013 | –
8 | NC(=O)C(=O)c1cn(Cc2ccccc2)c2ccc(OCCCC(=O)O)cc12 | – | – | – | – | – | 0.048 | –
9 | CCc1c(C(=O)C(N)=O)c2c(O[C@@H](C)C(=O)O)cccc2n1Cc1ccccc1 | – | – | – | 141 nM | – | 0.00011 | –
10 | CCc1c(C(=O)C(N)=O)c2c(OCC(=O)O)cccc2n1Cc1cccc(Cl)c1 | 5000 nM | 0.11 µM | 25 nM | 7 nM | 6.3e-06 | 5.8e-06 | IC50 [7]: 3 nM; IC50 (Phospholipase A2 [8]): 390 nM
11 | Cc1c(C(=O)C(N)=O)c2c(/C=C/C(=O)O)cccc2n1Cc1ccccc1 | – | – | – | 46000 nM | – | 0.036 | IC50 (Phospholipase A2 [9]): > 100000 nM
12 | Cc1c(C(=O)C(N)=O)c2c(O[C@@H](C)C(=O)O)cccc2n1Cc1ccccc1 | – | – | 136 nM | 188 nM | 3.4e-05 | 0.00015 | –
13 | CCc1c(C(=O)C(N)=O)c2c(OC(C)C(=O)O)cccc2n1Cc1ccccc1 (centres undefined) | 3160 nM | 0.21 µM | 13 nM | 11 nM | 3.3e-06 | 8.9e-06 | –
14 | Cc1c(C(=O)C(N)=O)c2c(OCCCC(=O)O)cccc2n1Cc1ccccc1-c1ccccc1 | – | – | – | 243 nM | – | 0.0002 | –
15 | CCCc1c(C(=O)C(N)=O)c2c(OCC(=O)O)cccc2n1Cc1ccccc1-c1ccccc1 | – | – | – | – | – | 6.7e-05 | –
16 | CCc1[nH]c2cccc(OCC(=O)O)c2c1C(=O)C(N)=O | – | 3.41 µM | – | 1600 nM | – | 0.0013 | –
17 | CCc1c(C(=O)C(N)=O)c2c(OCC(=O)O)cccc2n1S(=O)(=O)c1ccccc1 | – | 0.316 µM | – | – | – | 2.3e-05 | IC50 [10]: 28 nM
18 | Cc1c(C(=O)C(N)=O)c2c(OCC(=O)O)cccc2n1Cc1ccc(-c2ccccc2)cc1 | – | – | 150 nM | 43 nM | 3.8e-05 | 3.6e-05 | IC50 (Phospholipase A2 [11]): 1090 nM
19 | CCc1c(C(=O)C(N)=O)c2c(OC(CCc3ccccc3)C(=O)O)cccc2n1Cc1ccccc1 (centres undefined) | >30000 nM | 0.293 µM | 26 nM | 46 nM | 6.5e-06 | 3.8e-05 | –
20 | Cc1c(C(=O)C(N)=O)c2c(CCC(=O)O)cccc2n1Cc1ccccc1 | – | 0.614 µM | – | 145 nM | – | 0.00012 | IC50 (Phospholipase A2 [9]): > 100000 nM
21 | CCc1c(C(=O)C(N)=O)c2c(OCC(=O)O)cccc2n1Cc1ccccc1 [VARESPLADIB] | >30000 nM | 0.083 µM | – | – | 1.8e-06 | 7.3e-06 | IC50 (Phospholipase A2 [11]): 228 nM; IC50 [12]: 48 nM
22 | CCc1c(C(=O)C(N)=O)c2c(SCC(=O)O)cccc2n1Cc1ccccc1 | – | – | 210 nM | 145 nM | 5.3e-05 | 0.00012 | –

Row | SMILES | ED50 (Cavia porcellus [1]) | KB (Cavia porcellus [2]) | IC50 [3] | IC50 [4] | Mole fraction [5] | Mole fraction [6] | further results
23 | Cc1c(C(=O)C(N)=O)c2c(OCC(=O)O)cccc2n1Cc1ccccc1-c1ccccc1 | >10000 nM | 0.068 µM | 3 nM | 6 nM | 7.5e-07 | 5e-06 | IC50 (Phospholipase A2 [11]): 364 nM; IC50 [13]: 97 nM
24 | CCc1c(C(=O)C(N)=O)c2c(OCC(=O)O)cccc2n1Cc1ccccc1Cc1ccccc1 | – | 0.052 µM | 4 nM | 4 nM | 1e-06 | 3.3e-06 | IC50 (Phospholipase A2 [11]): 62 nM
25 | NC(=O)C(=O)c1c(C2CC2)n(Cc2ccccc2-c2ccccc2)c2cccc(OCC(=O)O)c12 | >10000 nM | 0.075 µM | 23 nM | 6 nM | 5.8e-06 | 5e-06 | –
26 | Cc1c(C(=O)C(N)=O)c2c(OCC(=O)O)cccc2n1Cc1ccccc1 | >10000 nM | 0.14 µM | 19 nM | 11 nM | 4.8e-06 | 8.9e-06 | IC50 (Phospholipase A2 [11]): 761 nM; IC50 [13]: 15 nM
27 | Cc1c(C(=O)C(N)=O)c2c(OCC(=O)O)cccc2n1Cc1c(Cl)cccc1Cl | >30000 nM | 0.077 µM | 22 nM | – | 5.5e-06 | 5e-06 | –
28 | Cc1c(C(=O)C(N)=O)c2c(OCC(=O)O)cccc2n1Cc1ccccc1Cl | >30000 nM | 0.1 µM | 25 nM | 9 nM | 6.3e-06 | 7.3e-06 | –
29 | COc1cccc2c1c(C(=O)C(N)=O)c(C)n2Cc1ccccc1 | – | – | – | 551 nM | – | 0.00012 | –
30 | CCc1c(C(=O)C(N)=O)c2cc(OCCCC(=O)O)ccc2n1Cc1ccccc1 | – | – | – | – | – | 0.00017 | –
31 | CCCc1ccc2c(c1OCC(=O)O)c(C(=O)C(N)=O)c(CC)n2Cc1ccccc1 | – | – | – | 2070 nM | – | 0.0017 | –
32 | Cc1c(C(=O)C(N)=O)c2c(OCC(=O)O)cccc2n1Cc1cccc2ccccc12 | >30000 nM | 0.128 µM | 17 nM | 9 nM | 4.3e-06 | 7.3e-06 | IC50 (Phospholipase A2 [11]): 1200 nM
33 | CCc1c(C(=O)C(N)=O)c2c(OCC(=O)O)cccc2n1Cc1ccccc1-c1ccccc1 | 30000 nM | 0.057 µM | 6 nM | 6 nM | 1.5e-06 | 5e-06 | –
34 | Cc1c(C(=O)C(N)=O)c2c(O[C@H](C)C(=O)O)cccc2n1Cc1ccccc1 | – | – | 6 nM | 11 nM | 1.5e-06 | 8.9e-06 | –
35 | COc1cccc2c1c(CC(N)=O)c(C)n2Cc1ccccc1 | – | – | – | 1180 nM | – | 0.00012 | –
36 | CCc1c(C(=O)C(N)=O)c2c(CC(=O)O)cc(C)cc2n1Cc1ccccc1 | 3160 nM | 0.124 µM | 8 nM | 8 nM | 2e-06 | 6.5e-06 | –
37 | CCc1c(C(=O)C(N)=O)c2c(N(CCC(=O)O)C(C)=O)cccc2n1Cc1ccccc1 | – | – | – | > 100000 nM | – | – | –
38 | CCCCCCCCn1c(C)c(C(=O)C(N)=O)c2c(OCC(=O)O)cccc21 | >30000 nM | 0.061 µM | 18 nM | 8 nM | 4.5e-06 | 6.5e-06 | IC50 (Phospholipase A2 [14]): 780 nM
39 | Cc1c(C(=O)C(N)=O)c2c(OCC(=O)O)cccc2n1Cc1cccc(-c2ccccc2)c1 | – | – | 8 nM | 9 nM | 2e-06 | 7.3e-06 | IC50 (Phospholipase A2 [11]): 570 nM; IC50 [13]: 7 nM
40 | CCc1c(C(=O)C(N)=O)c2c(OC(C)(C)C(=O)O)cccc2n1Cc1ccccc1 | >30000 nM | 0.143 µM | 29 nM | 25 nM | 7.3e-06 | 2.1e-05 | –
41 | CCc1c(C(=O)C(N)=O)c2c(NCC(=O)O)cccc2n1Cc1ccccc1 | – | – | – | 1000 nM | – | 0.00081 | –
42 | NC(=O)C(=O)c1cn(Cc2ccccc2)c2cccc(OCC(=O)O)c12 | – | – | – | 96 nM | – | 8e-05 | –
43 | CCc1c(C(=O)C(N)=O)c2c(OCC(N)=O)cccc2n1Cc1ccccc1 | – | – | – | 124 nM | – | 0.0001 | –
44 | CCc1c(C(=O)C(N)=O)c2c(N(CC(=O)O)C(C)=O)cccc2n1Cc1ccccc1 | – | – | – | > 100000 nM | – | – | –
